Blank lines part the entries; values can stand above or below the compound they belong to.
Assays:
Assay type in all cases: cell-based
[1] = biological target: Nuclear receptor subfamily 1 group I member 3 (Mus musculus, UniProt O35627, F171A); test: Enhancement of nuclear co-repressor receptor binding to mouse CAR F171A mutant […] at 10 uM by yeast two-hybrid assay
Procedure, shortened: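 Yeast two-hybrid assay. Yeast co-expressing wild-type or mutant mouse CAR LBD and the NCoR partner were selected on SD plates lacking leucine and tryptophan. Pooled, amplified colonies were treated with DMSO or test chemical for 3.5 h. β-galactosidase activity was normalized to cell density and referenced to the 10 µM androstenol interaction (=100). Mean ± standard deviation of two determinations, each in triplicate.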

[2] = biological target: Nuclear receptor subfamily 1 group I member 3 (Mus musculus, UniProt O35627, L353A); test: Enhancement of nuclear co-repressor receptor binding to mouse CAR L353A mutant […] at 10 uM by yeast two-hybrid assay
Procedure, shortened: (§1)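 Yeast two-hybrid: yeast expressing wild-type or mutant mouse CAR LBD plus SRC-1 or NCoR, selected on SD medium lacking Leu and Trp. Pooled colonies treated with DMSO or test chemical for 3.5 h. β-Galactosidase normalized to cell density. SRC-1 reference: wild-type + DMSO = 100. NCoR reference: 10 µM androstenol = 100. Mean ± SD, two independent determinations, each in triplicate.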

[3] = biological target: T1, Nuclear receptor subfamily 1 group I member 3 (Mus musculus, UniProt O35627, H213A); test: Enhancement of nuclear co-repressor receptor binding to mouse CAR H213A mutant […] at 10 uM by yeast two-hybrid assay; procedure, shortened: as §1
[4] = biological target: Nuclear receptor subfamily 1 group I member 3 (Mus musculus, UniProt O35627, F171L); test: Enhancement of nuclear co-repressor receptor binding to mouse CAR F171L mutant […] at 10 uM by yeast two-hybrid assay; procedure, shortened: as §1
[5] = biological target: T2, Nuclear receptor subfamily 1 group I member 3 (Mus musculus, UniProt O35627, L212A); test: Effect on nuclear co-repressor receptor binding to mouse CAR L212A mutant […] at 10 uM by yeast two-hybrid assay; settings: read-out: Activity; procedure, shortened: as §1
[6] = biological target: T1, Nuclear receptor subfamily 1 group I member 3; test: Activation of mouse CAR H213A mutant expressed in HEK293 cells at 1 uM by mammalian one-hybrid assay; settings: hek293, 1 µM
Procedure, shortened: (§2)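 GAL4 DBD fused to mouse CAR LBD (residues 118-358), wild type or point mutant, cotransfected with UASx4-tk-luc reporter and pCMVβ into HEK293 cells. Cells cultured with DMSO (0.1% v/v) or compound (final 1, 2 or 10 µM). Lysed 24 h post-transfection. Luciferase normalized to β-galactosidase, expressed relative to empty GAL4 vector (=1.0). Mean ± SD, three independent experiments.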

[7] = biological target: T3, Nuclear receptor subfamily 1 group I member 3 (Mus musculus, UniProt O35627, T350A); test: Effect on nuclear co-repressor receptor binding to mouse CAR T350A mutant […] at 1 uM by yeast two-hybrid assay; settings: read-out: Activity
Procedure, shortened: (§3)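 Yeast expressing wild-type or mutant mouse CAR LBD plus NCoR, selected on SD plates lacking leucine and tryptophan. Pooled colonies treated with DMSO or compound for 3.5 h. β-Galactosidase activity normalized to cell density. Reference is 10 µM androstenol (=100). Mean ± SD of two independent determinations, each in triplicate.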

[8] = biological target: Nuclear receptor subfamily 1 group I member 3 (Mus musculus, UniProt O35627, Y336A); test: Effect on nuclear co-repressor receptor binding to mouse CAR Y336A mutant […] at 1 uM by yeast two-hybrid assay; settings: read-out: Activity; procedure, shortened: as §3
[9] = biological target: T4, Nuclear receptor subfamily 1 group I member 3 (Mus musculus, UniProt O35627, S251L); test: Effect on steroid receptor co-activator 1 binding to mouse CAR S251L mutant […] at 1 uM by yeast two-hybrid assay; settings: read-out: Activity
Procedure, shortened: (§4)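 Yeast two-hybrid assay. Yeast co-expressing wild-type or mutant mouse CAR LBD and the SRC-1 partner were selected on SD plates lacking leucine and tryptophan. Random colonies were pooled and amplified, then treated with DMSO or test chemical for 3.5 h. β-galactosidase activity was normalized to cell density and set relative to wild-type mCAR + SRC-1 with DMSO (=100). Mean ± standard deviation of two determinations, each in triplicate.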

[10] = biological target: T2, Nuclear receptor subfamily 1 group I member 3; test: Effect on nuclear co-repressor receptor binding to mouse CAR L212A mutant […] at 1 uM by yeast two-hybrid assay; settings: read-out: Activity; procedure, shortened: as §3
[11] = biological target: T3, Nuclear receptor subfamily 1 group I member 3; test: Decrease in mouse CAR T350A mutant activation expressed in HEK293 cells at 1 uM by mammalian one-hybrid assay; settings: read-out: Activity; procedure, shortened: as §2
[12] = biological target: T5, Nuclear receptor subfamily 1 group I member 3 (Mus musculus, UniProt O35627, L253F); test: Effect on steroid receptor coactivator 1 binding to mouse CAR L253F mutant […] at 1 uM by yeast two-hybrid assay; settings: read-out: Activity; procedure, shortened: as §4
[13] = biological target: T3, Nuclear receptor subfamily 1 group I member 3; test: Activation of mouse CAR T350A mutant expressed in HEK293 cells at 10 uM by mammalian one-hybrid assay; settings: hek293, 10 µM; procedure, shortened: as §2
[14] = biological target: T2, Nuclear receptor subfamily 1 group I member 3; test: Decrease in nuclear co-repressor receptor binding to mouse CAR L212A mutant […] at 2 uM by yeast two-hybrid assay; settings: read-out: Activity; procedure, shortened: as §1
[15] = biological target: T6, Nuclear receptor subfamily 1 group I member 3 (Mus musculus, UniProt O35627, N175A); test: Decrease in mouse CAR N175A mutant activation expressed in HEK293 cells at 2 uM by mammalian one-hybrid assay; settings: read-out: Activity
Procedure, shortened: (§5)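 GAL4-DBD fused to mouse CAR LBD (residues 118-358), wild-type or point mutant, cotransfected with UASx4-tk-luc reporter and pCMVβ into HEK293 cells. Cells were exposed to final 1 µM, 2 µM or 10 µM test chemical, or 0.1% v/v DMSO, for 24 h after transfection. Luciferase was normalized to β-galactosidase and set against empty GAL4 vector (=1.0). Mean ± standard deviation, three independent experiments.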

[16] = biological target: T6, Nuclear receptor subfamily 1 group I member 3; test: Decrease in nuclear co-repressor receptor binding to mouse CAR N175A mutant […] at 2 uM by yeast two-hybrid assay; settings: read-out: Activity; procedure, shortened: as §1
[17] = biological target: T3, Nuclear receptor subfamily 1 group I member 3; test: Decrease in mouse CAR T350A mutant activation expressed in HEK293 cells at 2 uM by mammalian one-hybrid assay; settings: read-out: Activity; procedure, shortened: as §5
[18] = biological target: T5, Nuclear receptor subfamily 1 group I member 3; test: Decrease in nuclear co-repressor receptor binding to mouse CAR L253F mutant […] at 2 uM by yeast two-hybrid assay; settings: read-out: Activity; procedure, shortened: as §1
[19] = biological target: T4, Nuclear receptor subfamily 1 group I member 3; test: Decrease in nuclear co-repressor receptor binding to mouse CAR S251L mutant […] at 2 uM by yeast two-hybrid assay; set-up: scale not given: the % may be the effect or the level left; procedure, shortened: as §1
[20] = biological target: T6, Nuclear receptor subfamily 1 group I member 3; test: Decrease in steroid receptor coactivator 1 binding to mouse CAR N175A mutant […] at 10 uM by yeast two-hybrid assay; settings: read-out: Activity
Procedure, shortened: as §3, with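 “SRC-1,” for “NCoR,”, “wild-type CAR + SRC-1 with DMSO” for “10 µM androstenol”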

T6 sequence (O35627 whole entry N175A, the tested form may be a part): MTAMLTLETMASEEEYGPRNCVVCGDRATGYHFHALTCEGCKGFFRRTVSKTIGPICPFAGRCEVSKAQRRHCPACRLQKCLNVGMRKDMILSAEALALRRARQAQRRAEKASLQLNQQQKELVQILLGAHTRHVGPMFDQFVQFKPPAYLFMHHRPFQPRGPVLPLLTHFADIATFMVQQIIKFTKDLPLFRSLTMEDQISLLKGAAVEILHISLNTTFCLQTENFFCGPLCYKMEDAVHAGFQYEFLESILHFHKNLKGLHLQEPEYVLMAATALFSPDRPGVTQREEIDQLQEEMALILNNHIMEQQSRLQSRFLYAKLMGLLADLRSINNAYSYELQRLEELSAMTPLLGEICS
T2 sequence (O35627 whole entry L212A): as the sequence (O35627 whole entry N175A, the tested form may be a part) above, with A175N, L212A counted along it
T3 sequence (O35627 whole entry T350A, the tested form may be a part): as the sequence (O35627 whole entry N175A, the tested form may be a part) above, with A175N, T350A counted along it
T4 sequence (O35627 whole entry S251L, the tested form may be a part): as the sequence (O35627 whole entry N175A, the tested form may be a part) above, with A175N, S251L counted along it
Sequence of Nuclear receptor subfamily 1 group I member 3 (Mus musculus, UniProt O35627, F171A) (O35627 whole entry F171A, the tested form may be a part): as the sequence (O35627 whole entry N175A, the tested form may be a part) above, with F171A, A175N counted along it
T1 sequence (O35627 whole entry H213A): as the sequence (O35627 whole entry N175A, the tested form may be a part) above, with A175N, H213A counted along it
T5 sequence (O35627 whole entry L253F): as the sequence (O35627 whole entry N175A, the tested form may be a part) above, with A175N, L253F counted along it
Sequence of Nuclear receptor subfamily 1 group I member 3 (Mus musculus, UniProt O35627, L353A) (O35627 whole entry L353A, the tested form may be a part): as the sequence (O35627 whole entry N175A, the tested form may be a part) above, with A175N, L353A counted along it
Sequence of Nuclear receptor subfamily 1 group I member 3 (Mus musculus, UniProt O35627, F171L) (O35627 whole entry F171L): as the sequence (O35627 whole entry N175A, the tested form may be a part) above, with F171L, A175N counted along it
Sequence of Nuclear receptor subfamily 1 group I member 3 (Mus musculus, UniProt O35627, Y336A) (O35627 whole entry Y336A): as the sequence (O35627 whole entry N175A, the tested form may be a part) above, with A175N, Y336A counted along it

Activity [1]: >= 50% | Activity [2]: >= 50% | Activity [3]: >= 50% | Activity [4]: >= 50% | activity at 10 µM [5]: < 50%
SMILES: COc1ccc(C(=O)CCCc2ccccc2)cc1

SMILES: Clc1cnc(Oc2ccc(Oc3ncc(Cl)cc3Cl)cc2)c(Cl)c1
Activity [6]: 50% | activity at 1 µM [7]: < 50% | activity at 1 µM [8]: < 50% | activity at 1 µM [9]: < 50% | activity at 1 µM [10]: < 50% | inhibition at 1 µM [11]: < 50% | activity at 1 µM [12]: < 50%

SMILES: C[C@]12CC[C@@H](O)C[C@@H]1CC[C@@H]1[C@@H]2CC[C@]2(C)C=CC[C@@H]12 [ANDROSTENOL]
Activity [13]: < 50%

inhibition at 2 µM [14]: ≥ 50% | inhibition at 2 µM [15]: 50% | inhibition at 2 µM [16]: < 50% | inhibition at 2 µM [17]: < 50% | inhibition at 2 µM [18]: ≥ 50% | Activity [19]: >= 50%
SMILES: Clc1ccccc1C(c1ccccc1)(c1ccccc1)n1ccnc1 [CLOTRIMAZOLE]

SMILES: COc1ccc(C(c2ccc(OC)cc2)C(Cl)(Cl)Cl)cc1 [METHOXYCHLOR]
Activity [1]: >= 50% | inhibition at 10 µM [20]: ≥ 50%

Source: ChEMBL document CHEMBL1152300, “Ligand specificity of constitutive androstane receptor as probed by induced-fit docking and mutagenesis” (J Med Chem, 2008)
